Measurements gathered from unrelated publications.
Target: Dual specificity tyrosine-phosphorylation-regulated kinase 1B (DYRK1B, Homo sapiens, UniProt Q9Y463)
Method: competition with immobilised ligand

SMILES	effect on	concentration	remaining binding
c1cncc(-c2cccc(Nc3nccc(NC4CCCCC4)n3)c2)c1	binding	10 µM	38%
Nc1ncc2c(n1)-c1c([nH]c3ccc(C#CC4CC4)cc13)CCCC2	binding	1 µM	77%
O=C(c1ccc(Nc2nccc(-c3cc4ccccc4s3)n2)cc1)N1CCC(N2CCCC2)CC1	binding	1 µM	99%
CC(C)(C)c1ccc(-c2nc(CBr)nn2-c2cccc(O)c2)cc1	cell-free assay	10 µM	78%
O=C(NCCCN1CCOCC1)c1ccc(Nc2ncc(Cl)c(-c3ccc(Cl)s3)n2)cc1	binding	1 µM	13%
COc1ncc2cc3ccccc3nc2c1C#N	cell-free assay	5 µM	81%
C[C@@H](c1ccc(-n2cnc3c(N)ncnc32)cc1)N1CCc2nn(C)c(Cc3ccccc3)c2C1=O	binding	0.1 µM	91%
Cc1c[nH]c2nccc(Oc3c(F)cc(Nc4cc(Cl)nc(N)n4)cc3F)c12	cell-free assay	0.1 µM	100%
Cc1cnc(Nc2ccc(C(=O)N3CCC(N4CCCC4)CC3)cc2)nc1-c1cc2ccccc2s1	binding	1 µM	43%
Cc1cc(-n2nc(Cc3cc(F)cc(C(F)(F)F)c3)nc2C)ccc1C(N)=O	cell-free assay	1 µM	100%
O=C(Nc1c[nH]nc1C(=O)NC1CCNCC1)c1cc(F)cc(F)c1	binding	1 µM	100%
COc1ccc2c(c1)O[C@H](c1ccc(OC)c(OC)c1)C[C@@H]2NC(=O)C1(c2ccc3c(c2)OC(F)(F)O3)CC1	cell-free assay	1 µM	91%
COc1cnc(Nc2cccc(S(N)(=O)=O)c2)nc1N1CCN(c2ccccc2)C(=O)C1	binding	1 µM	91%
Nc1c(C(=O)NCc2ccc(C(=O)NCCCC3CCCCC3)cc2)cnn1-c1ccccc1	cell-free assay	0.1 µM	100%
COC(=O)Nc1nc2ccc(C(=O)c3ccccc3)cc2[nH]1	cell-free assay	10 µM	5.6%
